Measurements reported in ChEMBL document CHEMBL2331117 (J Med Chem, 2013).

Columns and labels:
[1] = Drug uptake in tumor of athymic mouse xenografted with human MCF7 cells at 100 mg/kg, po after 4 hrs; format: ADME, organism-based, Neoplasm; set-up: dose 100 mg/kg, route oral; details: read-out: Drug uptake
[2] = Drug uptake in tumor of athymic mouse xenografted with human MCF7 cells at 100 mg/kg, po after 1 hr; format: ADME, organism-based, Neoplasm; set-up: dose 100 mg/kg, route oral; details: read-out: Drug uptake
[3] = tested on: Mus musculus; assay: In vivo inhibition of mTORC1-mediated phosphorylation of 4EBP1 at ([…]) in human MCF7 cells xenografted into athymic nude mouse at 100 mg/kg, po after 1 hr by Western blotting analysis relative to control; format: functional; details: MCF7, 1 h
[4] = tested on: Mus musculus; assay: In vivo inhibition of mTORC1-mediated phosphorylation of pS6 at (serine 240/244) in human MCF7 cells xenografted into athymic nude mouse at 100 mg/kg, po after 8 hrs by Western blotting analysis relative to control; format: functional; details: MCF7, 8 h
In short: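 MCF-7 cells (DMEM, 10% FBS) were implanted subcutaneously at 5 × 10^6 cells in 50% cold HBSS/50% growth-factor-reduced matrigel into the hindflank of 5−8 week old female nude mice. At tumor size 40−150 mg, mice received a single oral dose of 100 mg/kg. Tumor lysates were pooled per group. Phospho-AKT (S473, T308), p70S6K (T389), S6 (S240/244) and 4E-BP1 (T37/46) were measured by Western blot normalized to α-tubulin.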

[5] = target: Receptor-type tyrosine-protein kinase FLT3 (Homo sapiens, UniProt P36888); assay: Inhibition of FLT3 (unknown origin)
[6] = target: Phosphatidylinositol 4,5-bisphosphate 3-kinase catalytic subunit gamma isoform (Homo sapiens, UniProt P48736); assay: Inhibition of PI3Kgamma (unknown origin)
[7] = Oral bioavailability in cynomolgus monkey at 3 mg/kg; format: ADME, organism-based, Macaca fascicularis; details: in vivo
In short: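 Male cynomolgus monkeys received 3 mg/kg intravenously and by oral gavage as a solution in EPW (5% ethanol/45% PEG400/water + 1:1.5 HCl m/m).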

[8] = Clearance in athymic nude mouse at 10 mg/kg, iv; format: ADME, organism-based; set-up: dose 10 mg/kg, route intravenous; details: in vivo
In short: (§1)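 Single-dose PK: female athymic nude mice (10 mg/kg), female CD rats and male beagle dogs (3 mg/kg), male cynomolgus monkeys (3 mg/kg), given iv and by oral gavage. Solution in EPW (5% ethanol/45% PEG400/water), with 1:2 HCl (m/m) for mouse, rat and dog and 1:1.5 HCl (m/m) for monkey. Plasma levels followed over 24 h.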

[9] = Half life in cynomolgus monkey at 3 mg/kg, iv; format: ADME, organism-based, Macaca fascicularis; set-up: dose 3 mg/kg, route intravenous; details: in vivo; in short: as §1
[10] = Half life in CD rat at 3 mg/kg, iv; format: ADME, organism-based; set-up: dose 3 mg/kg, route intravenous; details: in vivo; in short: as §1
[11] = AUC (0 to infinity) in Beagle dog at 3 mg/kg, iv; format: ADME, organism-based, Canis lupus familiaris; set-up: time infinity, dose 3 mg/kg, route intravenous; details: plasma; in short: as §1
[12] = AUC (0 to infinity) in athymic nude mouse at 10 mg/kg, iv; format: ADME, organism-based; set-up: time infinity, dose 10 mg/kg, route intravenous; details: plasma; in short: as §1
[13] = Drug uptake in tumor of athymic mouse xenografted with human PC3 cells at 100 mg/kg, po after 32 hrs; format: ADME, organism-based, Neoplasm, PC-3; set-up: dose 100 mg/kg, route oral; details: in vivo, BLD = below limit of detection
In short: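 PC-3 cells (3 × 10⁶, passages 10–14, in ice-cold HBSS) were implanted sc in 5–8 week old male nude mice. Tumors of 200–500 mg received a single oral 100 mg/kg dose. Plasma and tumor were collected at 1, 4, 8, 16, 24 and 32 h and homogenized in buffer. Lysates were pooled per group (n = 5), and phospho-proteins were measured by Western blot normalized to α-tubulin.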

[14] = tested on: Plasma; assay: Plasma concentration in athymic mouse plasma xenografted with human MCF7 cells at 100 mg/kg, po after 24 hrs; format: ADME, organism-based; set-up: dose 100 mg/kg, route oral; details: in vivo, BLD = below limit of detection
In short: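 MCF-7 cells (5 × 10^6, in 50% cold HBSS/50% growth-factor-reduced matrigel) were implanted subcutaneously in the hindflank of 5–8 week old female nude mice. At 40–150 mg tumour size, mice received a single oral dose of 100 mg/kg, and plasma was sampled at the listed times after dosing.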

[15] = target: Cytochrome P450 2C9 (Homo sapiens, UniProt P11712); assay: Inhibition of CYP2C9 (unknown origin); format: ADME
[16] = target: Cytochrome P450 3A4 (Homo sapiens, UniProt P08684); assay: Inhibition of CYP3A4 (unknown origin); format: ADME
[17] = Metabolic stability in mouse liver microsomes after 30 mins; format: ADME, Microsome; details: read-out: Stability
[18] = target: Phosphatidylinositol 4,5-bisphosphate 3-kinase catalytic subunit alpha isoform (Homo sapiens, UniProt P42336); assay: Inhibition of PI3Kalpha (unknown origin) using PIP2 as substrate after 2 hrs by luminescence assay
[19] = target: Casein kinase II (Homo sapiens, UniProt P19784+P67870+P68400); assay: Inhibition of CK2 (unknown origin); format: protein-complex assay
[20] = target: Serine/threonine-protein kinase pim-1 (Homo sapiens, UniProt P11309); assay: Inhibition of PIM1 (unknown origin)
[21] = target: Mast/stem cell growth factor receptor Kit (Homo sapiens, UniProt P10721); assay: Inhibition of KIT (unknown origin)
[22] = tested on: Mus musculus; assay: In vivo inhibition of mTORC1-mediated phosphorylation of pS6 at (serine 240/244) in human PC3 cells xenografted into athymic nude mouse at 100 mg/kg, po after 4 hrs by Western blotting analysis relative to control; format: functional; details: PC-3, 4 h
In short: (§2)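 PC-3 cells grown in DMEM with 20% FBS were implanted subcutaneously at 3 × 10^6 cells in ice-cold HBSS into the hindflank of 5−8 week old male nude mice. At tumor size 200−500 mg, mice received a single oral dose of 100 mg/kg. Plasma and tumors were collected at 1, 4, 8, 16, 24 and 32 h. Tumor lysates from each group (n = 5) were pooled. Phospho-proteins were quantified by Western blot and normalized to α-tubulin.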

[23] = tested on: Mus musculus; assay: In vivo inhibition of mTORC1-mediated phosphorylation of p70S6K at […] in human PC3 cells xenografted into athymic nude mouse at 100 mg/kg, po after 4 hrs by Western blotting analysis relative to control; format: functional; details: PC-3, 4 h; in short: as §2
[24] = tested on: Mus musculus; assay: In vivo inhibition of mTORC1-mediated phosphorylation of p70S6K at […] in human PC3 cells xenografted into athymic nude mouse at 100 mg/kg, po after 1 hr by Western blotting analysis relative to control; format: functional; details: PC-3, 1 h; in short: as §2
[25] = tested on: Mus musculus; assay: In vivo inhibition of mTORC2-mediated phosphorylation of AKT at […] in human PC3 cells xenografted into athymic nude mouse at 100 mg/kg, po after 16 hrs by Western blotting analysis relative to control; format: functional; details: PC-3, 16 h
In short: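 Human PC-3 cells were implanted subcutaneously into the hindflank of male nude mice aged 5−8 weeks, at 3 × 10^6 cells (passages 10−14, >95% viability) in ice-cold HBSS. At a tumor size of 200−500 mg, mice got one oral 100 mg/kg dose. Tumors were taken at 1, 4, 8, 16, 24 and 32 h. Lysates (n = 5 per group) were pooled, and phospho-AKT (T308) was read by Western blot, normalized to α-tubulin.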

[26] = tested on: Mus musculus; assay: In vivo inhibition of mTORC2-mediated phosphorylation of AKT at serine 473 in human PC3 cells xenografted into athymic nude mouse at 100 mg/kg, po after 16 hrs by Western blotting analysis relative to control; format: functional; details: PC-3, 16 h; in short: as §2

Sequence of Mast/stem cell growth factor receptor Kit (P10721 whole entry): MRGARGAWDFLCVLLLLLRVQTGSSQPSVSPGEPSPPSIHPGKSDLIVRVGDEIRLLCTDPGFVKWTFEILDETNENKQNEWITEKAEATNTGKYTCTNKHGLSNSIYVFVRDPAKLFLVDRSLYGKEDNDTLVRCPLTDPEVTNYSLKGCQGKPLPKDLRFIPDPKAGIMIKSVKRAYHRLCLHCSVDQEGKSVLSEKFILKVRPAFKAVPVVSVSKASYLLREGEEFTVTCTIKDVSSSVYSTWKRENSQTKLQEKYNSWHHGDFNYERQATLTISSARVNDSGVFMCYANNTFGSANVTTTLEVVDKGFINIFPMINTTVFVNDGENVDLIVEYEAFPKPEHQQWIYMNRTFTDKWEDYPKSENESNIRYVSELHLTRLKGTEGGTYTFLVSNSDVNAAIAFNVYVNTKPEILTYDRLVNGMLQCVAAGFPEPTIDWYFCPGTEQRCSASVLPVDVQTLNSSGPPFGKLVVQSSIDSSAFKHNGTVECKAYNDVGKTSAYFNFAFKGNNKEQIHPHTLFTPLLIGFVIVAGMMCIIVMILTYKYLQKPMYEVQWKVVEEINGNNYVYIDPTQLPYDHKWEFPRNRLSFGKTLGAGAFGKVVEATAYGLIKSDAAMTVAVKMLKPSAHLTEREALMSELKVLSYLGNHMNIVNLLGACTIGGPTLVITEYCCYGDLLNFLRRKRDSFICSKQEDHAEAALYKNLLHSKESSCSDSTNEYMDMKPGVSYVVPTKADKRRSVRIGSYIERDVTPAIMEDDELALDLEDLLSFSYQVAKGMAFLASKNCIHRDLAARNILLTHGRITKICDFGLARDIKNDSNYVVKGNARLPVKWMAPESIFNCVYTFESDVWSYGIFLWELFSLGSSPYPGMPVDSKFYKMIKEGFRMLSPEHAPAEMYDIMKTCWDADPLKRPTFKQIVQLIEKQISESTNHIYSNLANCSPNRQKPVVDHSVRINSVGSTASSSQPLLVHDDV
Sequence of Cytochrome P450 2C9 (P11712 whole entry): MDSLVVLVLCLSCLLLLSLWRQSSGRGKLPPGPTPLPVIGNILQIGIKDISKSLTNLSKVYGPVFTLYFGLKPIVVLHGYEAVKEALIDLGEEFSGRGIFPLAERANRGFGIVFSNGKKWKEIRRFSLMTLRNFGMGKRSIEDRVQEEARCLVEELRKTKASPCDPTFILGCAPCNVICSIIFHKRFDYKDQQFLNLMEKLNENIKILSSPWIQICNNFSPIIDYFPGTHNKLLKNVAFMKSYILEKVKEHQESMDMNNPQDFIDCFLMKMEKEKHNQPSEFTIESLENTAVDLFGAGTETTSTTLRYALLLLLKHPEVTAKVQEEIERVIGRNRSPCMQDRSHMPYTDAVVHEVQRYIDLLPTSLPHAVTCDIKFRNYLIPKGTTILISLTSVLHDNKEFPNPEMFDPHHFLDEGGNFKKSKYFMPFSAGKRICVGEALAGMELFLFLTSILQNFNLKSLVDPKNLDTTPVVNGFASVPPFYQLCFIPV
Sequence of Receptor-type tyrosine-protein kinase FLT3 (P36888 whole entry, canonical isoform): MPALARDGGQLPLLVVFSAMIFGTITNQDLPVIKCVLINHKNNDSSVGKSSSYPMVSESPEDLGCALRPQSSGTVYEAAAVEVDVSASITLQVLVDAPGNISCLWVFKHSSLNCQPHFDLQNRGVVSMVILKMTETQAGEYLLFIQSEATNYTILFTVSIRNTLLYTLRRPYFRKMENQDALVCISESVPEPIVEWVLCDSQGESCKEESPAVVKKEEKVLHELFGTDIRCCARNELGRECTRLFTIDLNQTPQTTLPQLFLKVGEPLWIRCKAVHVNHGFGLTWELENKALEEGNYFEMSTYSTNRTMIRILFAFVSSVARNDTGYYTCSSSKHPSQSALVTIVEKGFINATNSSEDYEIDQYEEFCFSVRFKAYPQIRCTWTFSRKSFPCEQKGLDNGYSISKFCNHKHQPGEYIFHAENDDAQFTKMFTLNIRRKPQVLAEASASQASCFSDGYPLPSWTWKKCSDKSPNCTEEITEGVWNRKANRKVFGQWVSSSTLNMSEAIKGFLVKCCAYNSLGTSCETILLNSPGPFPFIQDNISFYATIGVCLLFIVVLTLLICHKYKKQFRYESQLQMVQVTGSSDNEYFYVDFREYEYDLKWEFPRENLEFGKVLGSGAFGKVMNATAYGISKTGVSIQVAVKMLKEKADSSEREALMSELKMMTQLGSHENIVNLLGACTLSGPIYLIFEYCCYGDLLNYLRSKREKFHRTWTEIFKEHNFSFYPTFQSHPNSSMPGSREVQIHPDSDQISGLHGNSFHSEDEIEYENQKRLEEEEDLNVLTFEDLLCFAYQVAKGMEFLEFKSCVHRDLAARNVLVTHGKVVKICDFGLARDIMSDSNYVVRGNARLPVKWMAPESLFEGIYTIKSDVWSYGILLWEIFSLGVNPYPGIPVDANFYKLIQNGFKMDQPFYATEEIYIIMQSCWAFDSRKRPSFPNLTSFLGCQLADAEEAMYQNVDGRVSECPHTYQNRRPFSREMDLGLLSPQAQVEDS
Sequence of Cytochrome P450 3A4 (P08684 whole entry): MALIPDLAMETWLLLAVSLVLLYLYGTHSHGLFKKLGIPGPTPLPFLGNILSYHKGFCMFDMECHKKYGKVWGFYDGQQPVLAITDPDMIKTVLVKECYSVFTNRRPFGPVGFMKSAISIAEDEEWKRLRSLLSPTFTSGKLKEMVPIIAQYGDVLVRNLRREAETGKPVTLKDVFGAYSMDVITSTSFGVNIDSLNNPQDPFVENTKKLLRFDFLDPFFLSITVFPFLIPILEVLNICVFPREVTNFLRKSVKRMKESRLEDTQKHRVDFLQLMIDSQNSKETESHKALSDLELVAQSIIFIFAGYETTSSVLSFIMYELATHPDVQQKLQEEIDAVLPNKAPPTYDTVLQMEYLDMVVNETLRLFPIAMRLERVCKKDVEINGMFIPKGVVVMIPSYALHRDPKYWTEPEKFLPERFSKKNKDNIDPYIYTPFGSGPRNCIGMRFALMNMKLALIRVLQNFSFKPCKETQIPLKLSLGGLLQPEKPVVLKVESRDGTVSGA
Sequence of Casein kinase II (P67870 whole entry): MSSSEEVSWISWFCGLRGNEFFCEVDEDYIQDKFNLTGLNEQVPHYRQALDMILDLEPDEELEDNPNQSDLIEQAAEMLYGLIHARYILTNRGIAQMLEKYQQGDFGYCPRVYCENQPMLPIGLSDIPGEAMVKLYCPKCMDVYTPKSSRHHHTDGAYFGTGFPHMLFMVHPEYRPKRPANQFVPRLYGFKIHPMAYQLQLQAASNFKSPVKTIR
Sequence of Casein kinase II (P68400 whole entry): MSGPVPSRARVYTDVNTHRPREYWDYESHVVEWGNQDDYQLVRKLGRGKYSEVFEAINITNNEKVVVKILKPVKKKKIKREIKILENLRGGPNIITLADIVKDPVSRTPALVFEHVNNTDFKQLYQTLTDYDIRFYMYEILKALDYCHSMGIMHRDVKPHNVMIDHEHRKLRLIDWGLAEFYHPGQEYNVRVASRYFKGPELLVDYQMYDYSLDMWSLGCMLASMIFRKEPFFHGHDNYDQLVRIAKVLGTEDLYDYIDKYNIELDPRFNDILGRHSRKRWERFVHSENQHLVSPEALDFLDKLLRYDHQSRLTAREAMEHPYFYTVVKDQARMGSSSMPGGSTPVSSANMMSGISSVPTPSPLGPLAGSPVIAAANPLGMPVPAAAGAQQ
Sequence of Casein kinase II (P19784 whole entry): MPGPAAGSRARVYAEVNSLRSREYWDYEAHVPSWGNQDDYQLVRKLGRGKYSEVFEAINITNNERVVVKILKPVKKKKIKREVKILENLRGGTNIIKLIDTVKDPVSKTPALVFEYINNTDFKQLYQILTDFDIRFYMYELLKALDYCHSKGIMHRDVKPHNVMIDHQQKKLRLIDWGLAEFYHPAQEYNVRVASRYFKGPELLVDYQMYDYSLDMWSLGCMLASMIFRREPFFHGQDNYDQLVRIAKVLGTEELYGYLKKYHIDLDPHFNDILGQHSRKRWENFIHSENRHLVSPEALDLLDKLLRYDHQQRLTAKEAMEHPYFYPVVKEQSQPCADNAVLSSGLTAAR
Sequence of Phosphatidylinositol 4,5-bisphosphate 3-kinase catalytic subunit gamma isoform (P48736 whole entry, canonical isoform): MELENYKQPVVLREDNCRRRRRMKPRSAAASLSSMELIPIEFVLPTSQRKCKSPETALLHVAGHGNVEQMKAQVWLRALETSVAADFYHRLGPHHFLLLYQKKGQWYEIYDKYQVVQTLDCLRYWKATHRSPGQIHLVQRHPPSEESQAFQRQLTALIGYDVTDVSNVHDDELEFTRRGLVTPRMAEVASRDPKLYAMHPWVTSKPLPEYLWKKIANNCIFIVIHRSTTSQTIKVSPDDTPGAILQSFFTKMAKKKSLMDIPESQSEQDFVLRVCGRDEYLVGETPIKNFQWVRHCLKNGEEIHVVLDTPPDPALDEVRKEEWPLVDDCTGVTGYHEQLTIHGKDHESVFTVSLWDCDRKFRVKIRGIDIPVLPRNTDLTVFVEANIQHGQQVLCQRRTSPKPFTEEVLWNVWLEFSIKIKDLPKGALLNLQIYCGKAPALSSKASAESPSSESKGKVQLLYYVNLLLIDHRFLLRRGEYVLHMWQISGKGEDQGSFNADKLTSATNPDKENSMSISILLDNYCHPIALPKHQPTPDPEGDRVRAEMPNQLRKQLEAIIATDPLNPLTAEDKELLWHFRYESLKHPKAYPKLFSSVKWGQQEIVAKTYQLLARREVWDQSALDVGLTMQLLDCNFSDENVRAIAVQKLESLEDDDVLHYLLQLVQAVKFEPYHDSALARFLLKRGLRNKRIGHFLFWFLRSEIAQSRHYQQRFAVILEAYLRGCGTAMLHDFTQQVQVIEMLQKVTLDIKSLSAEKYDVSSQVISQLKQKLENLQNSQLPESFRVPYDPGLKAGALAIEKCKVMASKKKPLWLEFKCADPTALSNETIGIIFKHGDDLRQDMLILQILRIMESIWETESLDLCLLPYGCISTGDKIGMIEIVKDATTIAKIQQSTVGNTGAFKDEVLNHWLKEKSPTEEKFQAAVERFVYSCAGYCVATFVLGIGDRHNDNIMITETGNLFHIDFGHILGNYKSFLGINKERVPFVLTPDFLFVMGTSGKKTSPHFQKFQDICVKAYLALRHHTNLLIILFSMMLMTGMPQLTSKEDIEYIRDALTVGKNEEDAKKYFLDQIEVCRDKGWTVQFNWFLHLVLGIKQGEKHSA

## Cc1c(C(=O)N2CCOc3ccc(-c4ccc(N)nc4)cc3C2)ccc(S(C)(=O)=O)c1F
[1]
  concentration at 4 h: 35.9 µM
[2]
  concentration at 1 h: 36.1 µM
[3]
  inhibition in vivo at 100 mg/kg: 94%
[4]
  inhibition in vivo at 100 mg/kg: 98%
[5]
  IC50: > 3.5 µM
[6]
  IC50: > 5 µM
[7]
  bioavailability: 53.4%
[8]
  clearance: 45.8 mL/min/kg
[9]
  half-life: 51.6 min
[10]
  half-life: 27 min
[11]
  AUC(0-inf): 11 µM·h
[12]
  AUC(0-inf): 8 µM·h
[13]
  Drug uptake: BLD
[14]
  Cp: BLD
[15]
  INH: 10.6 µM
[16]
  INH: 24.6 µM
[17]
  remaining at 0.5 h: 78%
[18]
  IC50: > 3 µM
[19]
  IC50: > 10 µM
[20]
  IC50: > 3.5 µM
[21]
  IC50: > 3.5 µM
[22]
  inhibition in vivo at 100 mg/kg: 90%
[23]
  inhibition in vivo at 100 mg/kg: 95%
[24]
  inhibition in vivo at 100 mg/kg: 87%
[25]
  inhibition in vivo at 100 mg/kg: 36%
[26]
  inhibition in vivo at 100 mg/kg: 55%
